In publication PMC4814305 (The Biochemical journal, 2016):
Several values for one entry are separate records, joined by “and”; a condition that tells them apart may be missing. Equal values may be shown once. Entries after “also recorded” stand apart in the source; their conditions may differ.

Columns and labels:
[1] = target: T1, mitochondrial pyruvate carrier (MPC) (Rattus norvegicus, UniProt P38718+P63031); test: [1-14C] pyruvate uptake into isolated rat liver mitochondria; format: biochemical
T1 sequence (P63031 1-109): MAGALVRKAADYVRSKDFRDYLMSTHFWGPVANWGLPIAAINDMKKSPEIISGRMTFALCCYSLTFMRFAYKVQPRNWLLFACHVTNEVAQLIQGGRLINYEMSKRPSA
T1 sequence (P38718 1-127): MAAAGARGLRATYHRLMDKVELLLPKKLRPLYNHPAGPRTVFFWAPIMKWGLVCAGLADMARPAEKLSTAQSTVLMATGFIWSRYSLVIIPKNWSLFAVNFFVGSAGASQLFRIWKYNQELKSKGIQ
Procedure, shortened: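 Liver mitochondria from male Wistar rats (~275 g) were isolated by homogenisation, differential and Percoll centrifugation, then held 2 min on ice at 6 mg protein/mL with test compound. Uptake ran in pH 6.8 KCl/MOPS/EGTA buffer with 1 μM rotenone, 60 μM [1-14C]pyruvate and 3H2O at 9°C, stopped at 45 s by rapid sedimentation. Four replicates per concentration, 3 preparations; Ki fitted from % of control, mean ± S.E.M.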

DB-1 xenografts = conditions: 100 mg/kg i.p., cited from earlier work
MCT1 = target: T2, MCT1 (Rattus norvegicus, UniProt P53987); test: [U-14C] L-lactate uptake by Xenopus laevis oocytes expressing MCT1; format: cell-based; conditions: cooperative inhibition fit
T2 sequence (P53987 1-494): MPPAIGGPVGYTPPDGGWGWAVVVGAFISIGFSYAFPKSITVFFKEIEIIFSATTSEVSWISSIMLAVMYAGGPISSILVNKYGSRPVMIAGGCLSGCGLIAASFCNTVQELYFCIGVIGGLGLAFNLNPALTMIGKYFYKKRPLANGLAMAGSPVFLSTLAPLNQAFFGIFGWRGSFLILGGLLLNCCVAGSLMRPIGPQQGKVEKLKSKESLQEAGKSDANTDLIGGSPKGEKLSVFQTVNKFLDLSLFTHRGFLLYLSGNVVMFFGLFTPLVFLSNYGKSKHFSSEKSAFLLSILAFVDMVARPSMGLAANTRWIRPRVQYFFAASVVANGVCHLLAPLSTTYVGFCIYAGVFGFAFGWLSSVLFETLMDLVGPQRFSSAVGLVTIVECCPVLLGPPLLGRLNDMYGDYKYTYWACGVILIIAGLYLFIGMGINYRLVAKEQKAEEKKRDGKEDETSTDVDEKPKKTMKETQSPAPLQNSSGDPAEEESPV

MCT2 = target: T3, MCT2 (Rattus norvegicus, UniProt Q63344); test: [U-14C] L-lactate uptake by Xenopus laevis oocytes expressing MCT2; format: cell-based; conditions: cooperative inhibition fit
T3 sequence (Q63344 1-489): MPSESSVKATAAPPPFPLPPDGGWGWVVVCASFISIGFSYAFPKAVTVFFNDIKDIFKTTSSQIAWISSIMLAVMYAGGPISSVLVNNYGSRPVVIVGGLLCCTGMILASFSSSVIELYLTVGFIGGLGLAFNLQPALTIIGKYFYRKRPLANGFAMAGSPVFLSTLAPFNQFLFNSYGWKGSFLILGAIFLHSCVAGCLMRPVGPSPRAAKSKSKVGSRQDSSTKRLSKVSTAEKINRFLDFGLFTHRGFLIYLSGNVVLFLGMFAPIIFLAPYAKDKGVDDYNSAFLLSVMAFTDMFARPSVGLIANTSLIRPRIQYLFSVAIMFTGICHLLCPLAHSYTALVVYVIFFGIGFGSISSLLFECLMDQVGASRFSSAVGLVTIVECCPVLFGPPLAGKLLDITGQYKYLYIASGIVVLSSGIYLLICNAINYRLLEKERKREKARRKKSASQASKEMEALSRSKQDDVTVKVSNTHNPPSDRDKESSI
T3 sequence (O88775 34-328 partner): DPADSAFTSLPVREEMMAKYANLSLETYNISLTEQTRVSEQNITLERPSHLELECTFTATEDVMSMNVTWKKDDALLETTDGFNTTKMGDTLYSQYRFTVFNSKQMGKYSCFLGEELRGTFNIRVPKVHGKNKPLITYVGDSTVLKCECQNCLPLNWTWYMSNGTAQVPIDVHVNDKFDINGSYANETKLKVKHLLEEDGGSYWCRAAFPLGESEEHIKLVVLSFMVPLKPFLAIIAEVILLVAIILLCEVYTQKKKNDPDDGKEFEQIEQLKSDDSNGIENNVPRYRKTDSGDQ

MCT4 = target: T4, MCT4 (Homo sapiens, UniProt O15427); test: [U-14C] L-lactate uptake by Xenopus laevis oocytes expressing MCT4; format: cell-based; conditions: cooperative inhibition fit
T4 sequence (O15427 1-465): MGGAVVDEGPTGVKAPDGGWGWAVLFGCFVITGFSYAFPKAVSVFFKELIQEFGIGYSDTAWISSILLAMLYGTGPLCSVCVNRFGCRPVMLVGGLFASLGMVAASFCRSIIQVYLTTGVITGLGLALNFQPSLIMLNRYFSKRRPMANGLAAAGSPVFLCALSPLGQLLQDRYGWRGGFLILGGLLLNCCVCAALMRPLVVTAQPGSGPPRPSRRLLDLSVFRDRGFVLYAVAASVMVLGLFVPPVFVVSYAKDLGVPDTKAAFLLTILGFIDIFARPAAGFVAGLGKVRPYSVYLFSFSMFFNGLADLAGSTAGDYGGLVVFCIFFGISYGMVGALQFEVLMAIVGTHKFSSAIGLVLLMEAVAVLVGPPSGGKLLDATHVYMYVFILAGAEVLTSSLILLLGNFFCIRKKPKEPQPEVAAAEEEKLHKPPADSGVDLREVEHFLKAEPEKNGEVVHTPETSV

[2] = test system: uncoupled pyruvate oxidation by isolated rat heart mitochondria; test: Uncoupled pyruvate oxidation by rat heart mitochondria; format: biochemical
[3] = test system: DB-1 human melanoma cells; test: L-lactate output and intracellular [L-lactate] of DB-1 melanoma cells; format: cell-based; conditions: DB-1 cells, 1 h, vs DMSO

Q: What does the source list for `O=C(O)c1nn(Cc2ccc(Cl)cc2Cl)c2ccccc12` [LND, Lonidamine]?
A: Ki [1]: 2.5 µM; tumour pHi after LND treatment (DB-1 xenografts; DB-1 xenografts in mice, within about 40 min, from 6.9 ± 0.1): 6.3 ± 0.1; decrease in the tumour NTP/Pi ratio (DB-1 xenografts; DB-1 xenografts in mice, within about 3 hr): 66.8 ± 5.7%; decrease in extracellular pH of the tumour (DB-1 xenografts; DB-1 xenografts in mice): ~ 0.2 pH units; rise in tumour [L-lactate] (DB-1 xenografts; DB-1 xenografts in mice): three-fold; change in pHi of liver (DB-1 xenografts; mice, 20 min post-injection): only a slight transient change; change in NTP/Pi of the liver (DB-1 xenografts; mice, 40 min post-injection): only a transient small decrease; change in NTP/Pi ratio of muscle and brain (DB-1 xenografts; mice): no change; change in pHi of normal muscle or brain (DB-1 xenografts; mice): No significant change; Hill coefficient of inhibition of MCT1 (MCT1): 1.65–1.85 and 1.65 ± 0.23; Hill coefficient of inhibition of MCT2 (MCT2): 1.86 ± 0.34; Hill coefficient of inhibition of MCT4 (MCT4): 1.65–1.85 and 1.84 ± 0.19; effect on uncoupled pyruvate oxidation ([2]; 30°C, 2 μM LND): without effect; inhibition of uncoupled pyruvate oxidation ([2]; 30°C, 3 μM LND): ~ 15%; inhibition of uncoupled pyruvate oxidation ([2]; 30°C, 10 μM LND): ~70%; IC50 ([2]; read-out: IC50 for inhibition of uncoupled pyruvate oxidation, 30°C, pyruvate + malate, FCCP): ~7 µM and ~7.5 µM; increase of intracellular [L-lactate] ([3]; 40 μM LND): two-fold; L-lactate output ([3]; 40 μM and 150 μM LND): decrease in L-lactate output; L-lactate output ([3]; 150 μM LND): decreased L-lactate output; also recorded: L-lactate output decreased; increase of intracellular [L-lactate] ([3]; 150 μM LND): > five-fold; also recorded: eight-fold; L-lactate output ([3]; 1–10 μM LND): increased L-lactate output; intracellular [L-lactate] ([3]; 1–10 μM LND): without a detectable increase

Q: For `N#CC(=Cc1ccc(O)cc1)C(=O)O` [CHC, α-cyano-4-hydroxycinnamate], which “inhibition of mitochondrial pyruvate carrier (pyruvate uptake)” value ([1]; rat liver mitochondria, 10 μM inhibitor) is on record?
A: > 90%
